# Active and inactive are the calls of the source.
# Assays:
# [1] = Effect on action potential in Wistar rat DRG neuron assessed as maximum descendant inclination at 1 mM by intracellular recording (reference value: -104.7 +/- 3.6 V/s)
# [2] = Effect on action potential in Wistar rat DRG neuron assessed as resting potential at 0.03 mM after 12 to 48 hrs by patch-clamp recordings (reference value: -60 +/- 1.1 mV); type: functional
# [3] = Effect on action potential in Wistar rat DRG neuron assessed as duration at half maximal amplitute at 1 mM by intracellular recording (reference value: 1.6 +/- 0.1 ms)
# [4] = Effect on action potential in Wistar rat DRG neuron assessed as resting potential at 3 mM after 12 to 48 hrs by patch-clamp recordings (reference value: -60 +/- 1.1 mV); type: functional
# [5] = Effect on action potential in Wistar rat DRG neuron assessed as maximum descendant inclination at 0.1 mM by intracellular recording (reference value: -104.7 +/- 3.6 V/s)
# [6] = Effect on action potential in Wistar rat DRG neuron assessed as maximum ascendant inclination at 1 mM after 12 to 48 hrs by patch-clamp recordings (reference value: 151.2 +/- 6.2 V/s); type: functional
# [7] = Effect on action potential in Wistar rat DRG neuron assessed as input resistance at 3 mM after 12 to 48 hrs by patch-clamp recordings (reference value: 25.5 +/- 2.1 Momega); type: functional
# [8] = Effect on action potential in Wistar rat DRG neuron assessed as maximum ascendant inclination at 0.3 mM after 12 to 48 hrs by patch-clamp recordings (reference value: 151.2 +/- 6.2 V/s); type: functional
# [9] = Effect on action potential in Wistar rat DRG neuron assessed as amplitude reduction at 0.3 mM after 12 to 48 hrs by patch-clamp recordings (reference value: 79 +/- 1.3 mV); type: functional
# [10] = Effect on action potential in Wistar rat DRG neuron assessed as duration at half maximal amplitute at 0.3 mM after 12 to 48 hrs by patch-clamp recordings (reference value: 1.6 +/- 0.1 ms); type: functional
# [11] = Effect on action potential in Wistar rat DRG neuron assessed as resting potential at 1 mM after 12 to 48 hrs by patch-clamp recordings (reference value: -60 +/- 1.1 mV); type: functional
# [12] = […] of Wistar rat sciatice nerve fiber excitability assessed as increase in rheobase at 0.6 mM (reference value: 3.30 +/- 0.06 V); type: functional
# [13] = Blockade of action potential in Wistar rat DRG neuron after 12 to 48 hrs by intracellular recordings
# Rattus norvegicus [14] = species: Rattus norvegicus; assay: Inhibition of voltage-gated sodium channel of […] rat dissociated DRG neuron assessed as inhibition of current induced of voltage-gated sodium current at holding potential by patch-clamp recordings; settings: concentration not given here
# [15] = Effect on action potential in Wistar rat DRG neuron assessed as resting potential at 0.3 mM after 12 to 48 hrs by patch-clamp recordings (reference value: -60 +/- 1.1 mV); type: functional
# [16] = Effect on action potential in Wistar rat DRG neuron assessed as input resistance at 0.6 mM after 12 to 48 hrs by patch-clamp recordings (reference value: 25.5 +/- 2.1 Momega); type: functional
# [17] = Effect on action potential in Wistar rat DRG neuron assessed as amplitude reduction at 3 mM after 12 to 48 hrs by patch-clamp recordings (reference value: 79 +/- 1.3 mV); type: functional
# [18] = Effect on action potential in Wistar rat DRG neuron assessed as maximum descendant inclination at 3 mM after 12 to 48 hrs by patch-clamp recordings (reference value: -104.7 +/- 3.6 V/s); type: functional
# [19] = Effect on action potential in Wistar rat DRG neuron assessed as duration at half maximal amplitute at 0.1 mM after 12 to 48 hrs by patch-clamp recordings (reference value: 1.6 +/- 0.1 ms); type: functional
# [20] = Effect on action potential in Wistar rat DRG neuron assessed as input resistance at 1 mM after 12 to 48 hrs by patch-clamp recordings (reference value: 25.5 +/- 2.1 Momega); type: functional
# [21] = Reduction in amplitude of compound action potential in frog sciatic nerve by electrophysiology; type: functional, tissue-based, Anura
# Sciatic nerve [22] = assay: Reduction in peak-to-peak amplitude of compound action potential in Wistar rat sciatic nerve after 180 mins by electrophysiology; type: functional, tissue-based; settings: 3 h
# Method in brief: (§1)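 Evoked compound action potentials in Wistar rat sciatic nerve, recorded 40–50 mm from the stimulating electrodes and sampled at 20 kHz. The segment was bathed in Locke's solution carrying the drug (0.03–1 mM) after at least 30 min of stable amplitude. Exposure lasted 180 min, then 180 min washout. Peak-to-peak amplitude, n = 5 per concentration; IC50 from a logistic fit at 180 min.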
# [23] = Effect on action potential in Wistar rat DRG neuron assessed as maximum ascendant inclination at 0.1 mM after 12 to 48 hrs by patch-clamp recordings (reference value: 151.2 +/- 6.2 V/s); type: functional
# [24] = Effect on action potential in Wistar rat DRG neuron assessed as maximum descendant inclination at 0.3 mM by intracellular recording (reference value: -104.7 +/- 3.6 V/s)
# [25] = Effect on action potential in Wistar rat DRG neuron assessed as amplitude reduction at 0.03 mM after 12 to 48 hrs by patch-clamp recordings (reference value: 79 +/- 1.3 mV); type: functional
# Sciatic nerve [26] = assay: Inhibition of second component amplitude of compound action potential in Wistar rat Abeta and Agamma sciatic nerve within 60 mins by electrophysiology; type: functional, tissue-based
# Method in brief: as §1
# [27] = Inhibition of voltage-gated sodium channel of Wistar rat dissociated DRG neuron assessed as inhibition of current induced of voltage-gated sodium current at -100 mV holding potential with 5 sec intervals by patch-clamp recordings
# Method in brief: (§2)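 Wistar rat DRG neurons dissociated with 1 mg/mL collagenase I (75 min) and 2.5 mg/mL trypsin (15 min) at 37 °C, plated on poly-D-lysine and used 12–48 h later. Whole-cell voltage clamp used 100 ms steps to 0 mV from −100 mV every 5 s, at room temperature. External solution: 20 mM NaCl with TEA, Cs and Cd, pH 7.4. Internal solution: CsCl, pH 7.2. Drug 0.01–10 mM, n = 50 cells, logistic fit.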
# [28] = Effect on action potential in Wistar rat DRG neuron assessed as duration at half maximal amplitute at 3 mM by intracellular recording (reference value: 1.6 +/- 0.1 ms)
# [29] = Effect on action potential in Wistar rat DRG neuron assessed as maximum ascendant inclination at 0.6 mM after 12 to 48 hrs by patch-clamp recordings (reference value: 151.2 +/- 6.2 V/s); type: functional
# [30] = Effect on action potential in Wistar rat DRG neuron assessed as maximum descendant inclination at 0.03 mM by intracellular recording (reference value: -104.7 +/- 3.6 V/s)
# Sciatic nerve [31] = assay: Reduction in peak-to-peak amplitude of compound action potential in Wistar rat sciatic nerve at 0.3 mM after 180 mins by electrophysiology; type: functional, tissue-based
# Method in brief: as §1
# [32] = Effect on action potential in Wistar rat DRG neuron assessed as maximum ascendant inclination at 3 mM after 12 to 48 hrs by patch-clamp recordings (reference value: 151.2 +/- 6.2 V/s); type: functional
# Sciatic nerve [33] = assay: Inhibition of first component amplitude of compound action potential in Wistar rat Aalpha sciatic nerve after 180 mins by electrophysiology; type: functional, tissue-based
# Method in brief: as §1
# [34] = Effect on action potential in Wistar rat DRG neuron assessed as resting potential at 0.1 mM after 12 to 48 hrs by patch-clamp recordings (reference value: -60 +/- 1.1 mV); type: functional
# [35] = Effect on action potential in Wistar rat DRG neuron assessed as amplitude reduction at 0.1 mM after 12 to 48 hrs by patch-clamp recordings (reference value: 79 +/- 1.3 mV); type: functional
# [36] = Effect on action potential in Wistar rat DRG neuron assessed as resting potential at 0.6 mM after 12 to 48 hrs by patch-clamp recordings (reference value: -60 +/- 1.1 mV); type: functional
# [37] = Effect on action potential in Wistar rat DRG neuron assessed as amplitude reduction at 0.6 mM after 12 to 48 hrs by patch-clamp recordings (reference value: 79 +/- 1.3 mV); type: functional
# Sciatic nerve [38] = assay: Reduction in peak-to-peak amplitude of compound action potential in Wistar rat sciatic nerve at 1 mM after 180 mins by electrophysiology; type: functional, tissue-based
# Method in brief: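 Sciatic nerve from Wistar rats (200–300 g, both sexes) held in a moist chamber, with a 15–20 mm segment immersed in Locke's solution that carried the drug (DMSO ≤0.2% v/v). One end was stimulated and evoked CAPs were recorded 40–50 mm away. Exposure lasted 180 min and began after at least 30 min of stable amplitude. Read-out was peak-to-peak amplitude, at 18–22 °C, n = 5, followed by 180 min washout.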
# [39] = Effect on action potential in Wistar rat DRG neuron assessed as maximum ascendant inclination at 0.03 mM after 12 to 48 hrs by patch-clamp recordings (reference value: 151.2 +/- 6.2 V/s); type: functional
# [40] = Effect on action potential in Wistar rat DRG neuron assessed as duration at half maximal amplitute at 0.03 mM after 12 to 48 hrs by patch-clamp recordings (reference value: 1.6 +/- 0.1 ms); type: functional
# Sciatic nerve [41] = assay: Reduction in peak-to-peak amplitude of compound action potential in Wistar rat sciatic nerve at 1 mM after 180 mins and measured after 180 mins washout by electrophysiology; type: functional, tissue-based
# Method in brief: as §1
# [42] = Effect on action potential in Wistar rat DRG neuron assessed as input resistance at 0.3 mM after 12 to 48 hrs by patch-clamp recordings (reference value: 25.5 +/- 2.1 Momega); type: functional
# [43] = Effect on action potential in Wistar rat DRG neuron assessed as amplitude reduction at 1 mM after 12 to 48 hrs by patch-clamp recordings (reference value: 79 +/- 1.3 mV); type: functional
# [44] = Reduction in amplitude of compound action potential in bullfrog sciatic nerve at 0.5 mM after 15 mins by electrophysiology; type: functional, Rana catesbeiana; settings: Aquarana catesbeiana, 0.25 h
# [45] = Effect on action potential in Wistar rat DRG neuron assessed as elevation in current threshold levels at 0.03 to 3 mM after 12 to 48 hrs by intracellular recordings relative to control
# [46] = Effect on action potential in Wistar rat DRG neuron assessed as input resistance at 0.03 mM after 12 to 48 hrs by patch-clamp recordings (reference value: 25.5 +/- 2.1 Momega); type: functional
# [47] = Effect on action potential in Wistar rat DRG neuron assessed as duration at half maximal amplitute at 0.6 mM after 12 to 48 hrs by patch-clamp recordings (reference value: 1.6 +/- 0.1 ms); type: functional
# [48] = Effect on action potential in Wistar rat DRG neuron assessed as input resistance at 0.1 mM after 12 to 48 hrs by patch-clamp recordings (reference value: 25.5 +/- 2.1 Momega); type: functional
# [49] = Effect on action potential in Wistar rat DRG neuron assessed as maximum descendant inclination at 0.6 mM by intracellular recording (reference value: -104.7 +/- 3.6 V/s)
# [50] = […] of Wistar rat sciatice nerve fiber excitability assessed as increase in chronaxy measured as time at 0.6 mM (reference value: 59.6 +/- 1.2 microsec); type: functional
# Rattus norvegicus [51] = species: Rattus norvegicus; assay: Inhibition of voltage-gated sodium channel of Wistar rat dissociated DRG neuron assessed as inhibition of current induced of voltage-gated sodium current at -100 mV holding potential with 5 sec intervals at 3 mM after 120 secs by patch-clamp recordings
# Method in brief: as §2
compound,measurement,setting,value
Cc1ccc(C(C)C)cc1O [CARVACROL],Activity,[1],-4.5 V/s
same,Activity,[2],-62.6 mV
same,Time,[3],0.2 ms
same,Activity,[4],-57.5 mV
same,Activity,[5],-78.9 V/s
same,Activity,[6],4.4 V/s
same,Activity,[7],20.8 MΩ
same,Activity,[8],84.4 V/s
same,Activity,[9],43.9 mV
same,Time,[10],0.9 ms
same,Activity,[11],-60.2 mV
same,Activity,[12],4.16 V
same,IC50,[13],360 µM
same,inhibition,Rattus norvegicus [14],70%
same,Activity,[15],-59.7 mV
same,Activity,[16],23.3 MΩ
same,Activity,[17],0 mV
same,Activity,[18],0 V/s
same,Time,[19],1.5 ms
same,Activity,[20],26.3 MΩ
same,IC50,[21],500 µM
same,IC50,Sciatic nerve [22],500 µM
same,Activity,[23],94.8 V/s
same,Activity,[24],-62.7 V/s
same,Activity,[25],77 mV
same,inhibition,Sciatic nerve [26],Active
same,IC50,[27],370 µM
same,Time,[28],0 ms
same,Activity,[29],56.5 V/s
same,Activity,[30],-102.2 V/s
same,inhibition,Sciatic nerve [31],inactive
same,Activity,[32],0 V/s
same,inhibition,Sciatic nerve [33],Active
same,Activity,[34],-60.2 mV
same,Activity,[35],53.9 mV
same,Activity,[36],-60.2 mV
same,Activity,[37],32.1 mV
same,inhibition,Sciatic nerve [38],Active
same,Activity,[39],128.6 V/s
same,Time,[40],1.6 ms
same,inhibition,Sciatic nerve [41],inactive
same,Activity,[42],27.1 MΩ
same,Activity,[43],4.2 mV
same,inhibition at 500 µM,[44],50%
same,Activity,[45],62.4%
same,Activity,[46],29.3 MΩ
same,Time,[47],0.6 ms
same,Activity,[48],26.7 MΩ
same,Activity,[49],-48 V/s
same,Time,[50],75 microsec
same,inhibition,Rattus norvegicus [51],Active
CCN(CC)CC(=O)Nc1c(C)cccc1C [LIDOCAINE],IC50,[21],740 µM
same,inhibition at 500 µM,[44],46%

# Source: ChEMBL document CHEMBL2203149, “Carvacrol decreases neuronal excitability by inhibition of voltage-gated sodium channels” (J Nat Prod, 2012)
